For one assay, the system named is P. falciparum strain Dd2. The assay is described as follows: SYBR Green I fluorescence antiplasmodial assay, Dd2. Format: cell-based, Plasmodium falciparum.
The subject of assay [1] is HepG2 hepatocarcinoma cells. The assay is described as follows: MTS human cell cytotoxicity assay. Format: cell-based. The conditions noted are these: for EC50: read-out: HepG2 EC50.
Assay [2] deals with acetyl-histone H4 in 3D7 parasite culture. Description: Immunoblot of histone H4 hyperacetylation. The conditions noted are these: 3D7 trophozoites, 5× EC50, 4 h, versus DMSO. Format: cell-based, Plasmodium falciparum. A general note: A western blot detects proteins with antibodies after separation by electrophoresis.
Another assay deals with T1, recombinant PfHDAC1 (Plasmodium falciparum, UniProt Q7K6A1).
T1 sequence (Q7K6A1 1-449): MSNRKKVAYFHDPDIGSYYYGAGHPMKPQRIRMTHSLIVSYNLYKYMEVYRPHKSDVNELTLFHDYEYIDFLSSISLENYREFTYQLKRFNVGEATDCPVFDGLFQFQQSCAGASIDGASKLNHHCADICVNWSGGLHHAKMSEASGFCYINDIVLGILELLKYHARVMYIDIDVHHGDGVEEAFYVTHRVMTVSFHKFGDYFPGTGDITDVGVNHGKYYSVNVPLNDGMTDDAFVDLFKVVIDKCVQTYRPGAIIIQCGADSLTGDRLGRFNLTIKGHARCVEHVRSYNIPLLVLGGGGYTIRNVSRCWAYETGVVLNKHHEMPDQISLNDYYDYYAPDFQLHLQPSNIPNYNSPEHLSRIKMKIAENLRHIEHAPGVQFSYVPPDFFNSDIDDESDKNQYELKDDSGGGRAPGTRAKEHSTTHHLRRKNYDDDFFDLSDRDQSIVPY
The assay is described as follows: biochemical.

The test system of another assay is P. falciparum 3D7. The conditions noted are these: read-out: P. falciparum 3D7 EC50; literature values; cited from earlier work.
For assay [3], the system named is histone H4 acetylation in Plasmodium culture. The assay is described as follows: Immunofluorescence assay with anti-acetyl histone H4. Format: cell-based, Plasmodium falciparum. To be noted: synchronous cultures, 5x EC50.
In assay [4] the test system is synchronous Dd2 parasites. The assay is described as follows: Stage specific inhibition assay. Format: cell-based, Plasmodium falciparum. The conditions noted are these: 5 × EC50, synchronous Dd2. An outline of the steps:
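Stage development assessed by Giemsa smears at every condition and time point, plus flow cytometry. Flow samples fixed in 4% paraformaldehyde for 30 min at 37°C, washed 3x in PBS, held at 4°C, then resuspended in 0.25% Triton X-100 and shaken at 500 RPM for 10 min. Parasites gated against an uninfected RBC control; treated-culture histograms overlaid on vehicle-treated culture.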

The subject of assay [5] is asynchronous P. falciparum Dd2 parasites. Description: Rate of killing assay with compound wash-off. Format: cell-based, Plasmodium falciparum. To be noted: 10 × EC50, exposure 24 or 48 h, then wash-off.
[6] abbreviates: 48 h treatment, MTS, mean of triplicate ± SE/SEM.
Where [7] appears, read: read-out: PfHDAC1 IC50, recombinant enzyme, 2 h at 37°C, mean of duplicate ± SEM.

Read-outs that look alike come from different tables or passages of the source. Non-standard residues stand in square brackets, D forms with d. Residues, ends and D or L forms follow the SMILES beside them. ξ: configuration not given here. Aoe = N[C@@H](CCCCCC(=O)[C@@H]1CO1)C(=O)O; Aoe(9ξ) = N[C@@H](CCCCCC(=O)C1CO1)C(=O)O; Pip = O=C(O)[C@@H]1CCCCN1

In the case of `CC1(C)NC(=O)[C@H](CCCCCC(=O)[C@H]2CO2)NC(=O)[C@H]2CCCN2C(=O)[C@H](Cc2ccccc2)NC1=O` [Compound 1, chlamydocin], the EC50 (in general, the concentration that produces a half-maximal response) in the assay on P. falciparum strain Dd2 (Plasmodium falciparum, DD2, 72 h, read-out: Dd2 EC50) worked out at 31 ± 7 nM; in assay [1] (Homo sapiens, HepG2, 48 h) it was 530 ± 7 nM. Besides, the “Selectivity Index (SI)” value in assay [1] (HepG2 EC50 / average of Dd2 EC50 and 3D7 EC50) is listed as 17.
For `C[C@@H]1NC(=O)[C@H](CCCCCC(=O)[C@@H]2CO2)NC(=O)[C@H]2CCCN2C(=O)[C@H](Cc2ccccc2)NC1=O` [Compound 2, 1-alaninechlamydocin] (cyclo(AF[dP][Aoe])), the “histone H4 acetylation (Western blot)” value in assay [2] is “hyperacetylation”. Further, the EC50 in assay [1] (setting [6]) was determined as 38 ± 6 nM.
`CC(C)C[C@@H]1NC(=O)[C@@H](Cc2ccccc2)NC(=O)[C@H](CCCCCC(=O)C2CO2)NC(=O)[C@@H]2CCCCN2C1=O` (some centres unmarked) [Compound 11, WF-3161] (cyclo(L[Pip][Aoe(9ξ)][dF])): the IC50 – broadly, the concentration that gives 50% inhibition – on recombinant PfHDAC1 (setting [7]) turned out to be 2 ± 2 nM. Also, in assay [1] (setting [6]), the EC50 came out at 22000 ± 900 nM.
Regarding `C[C@@H]1NC(=O)[C@H]2CCCN2C(=O)[C@H](CCCCCC(=O)[C@@H]2CO2)NC(=O)[C@@H](C)NC1=O` [HC toxin], the EC50 with P. falciparum 3D7 is 29 ± 2 nM.
As for `O=C(CCCCCCC(=O)Nc1ccccc1)NO` [SAHA, suberanilohydroxamic acid], in assay [2], the “histone H4 acetylation (Western blot)” value was “hyperacetylation”. In assay [3], the “histone H4 acetylation (immunofluorescence)” value is recorded as “noticeable increase in histone H4 acetylation”. On recombinant PfHDAC1, the IC50 turned out to be 92 ± 20 nM. Moreover, in assay [4], the “effect of treatment at 6 HPI” value is “resemble late trophozoite” and the “effect of treatment at 42 HPI” value is “partially inhibited at schizogony”.
As for Deoxy-WF 20782B [Compound 5], the “fold increase in EC50 compared with epoxide or alcohol R1 analogs” value in the assay on P. falciparum strain Dd2 (ethyl analog versus analogs with epoxide or alcohol at R1) is listed as 2–6 fold. Moreover, the EC50 in assay [1] (setting [6]) was determined as 880 ± 50 nM.
Regarding FR235222 [Compound 3], the killing profile entry in assay [5] was “plasmodistatic”. Further, the EC50 in assay [1] (setting [6]) was 260 ± 60 nM.
Consider NA 1309 [Compound 7], for which, on recombinant PfHDAC1 (setting [7]), the IC50 is 6300 ± 800 nM. Also, the EC50 in assay [1] (setting [6]) was above 25000 nM.
In the case of WF 27082F [Compound 4], in assay [1] (setting [6]), the EC50 amounted to 150 ± 40 nM.
